Assay results: ChEMBL document CHEMBL3120102, “Structure-based design, synthesis and biological evaluation of novel anthra[1,2-d]imidazole-6,11-dione homologues as potential antitumor agents” (2013)

Experiments:
Assay type in all cases: functional
NCI-H226 = assay: Cytotoxicity against human NCI-H226 cells assessed as growth inhibition after 48 hrs by SRB assay; conditions: for GI50 / LC50 / TGI: NCI-H226, 48 h
Summary of the method: (§1)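 NCI 60-cell-line screen, five-dose stage: each cell line exposed for 48 h to five concentrations spanning five log steps; cellular protein measured by sulforhodamine B colorimetry. A time-zero cell control and plates without drug are used to derive GI50, TGI and LC50 from log-concentration dose-response curves.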

OVCAR-3 = assay: Cytotoxicity against human OVCAR3 cells assessed as growth inhibition after 48 hrs by SRB assay; conditions: for GI50 / LC50 (50% lethal concentration) / TGI: OVCAR-3, 48 h; summary of the method: as §1
LOX IMVI = assay: Cytotoxicity against human LOXIMVI cells assessed as growth inhibition after 48 hrs by SRB assay
Summary of the method: (§2)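 NCI 60-cell-line five-dose screen at […]. Drug exposure was 48 h, followed by sulforhodamine B protein staining. GI50, TGI and LC50 were calculated against a time-zero control and untreated plates, with dose–response curves plotted from log10 concentration.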

SK-MEL-2 = assay: Cytotoxicity against human SK-MEL-2 cells assessed as growth inhibition after 48 hrs by SRB assay; conditions: for GI50 / LC50 (50% lethal concentration) / TGI: SK-MEL-2, 48 h; summary of the method: as §1
Hs-578T = assay: (§3) Cytotoxicity against human Hs578T cells assessed as growth inhibition after 48 hrs by SRB assay; summary of the method: as §2
[1] = as §3; conditions: Hs-578T; for CC50: read-out: LC50 (the source's name); summary of the method: as §2
HOP-92 = assay: Cytotoxicity against human HOP92 cells assessed as growth inhibition after 48 hrs by SRB assay; conditions: for GI50 / TGI / CC50: HOP-92, 48 h; for CC50: read-out: LC50 (the source's name); summary of the method: as §2
[2] = Cytotoxicity against human Hs578T cells assessed as cell growth at 10 uM after 48 hrs by SRB assay; conditions: Hs-578T, read-out: Activity
Malme-3M = assay: Cytotoxicity against human MALME-3M cells assessed as growth inhibition after 48 hrs by SRB assay; conditions: for CC50: read-out: LC50 (the source's name); summary of the method: as §2
SW-620 = assay: Cytotoxicity against human SW620 cells assessed as growth inhibition after 48 hrs by SRB assay; conditions: for GI50 / LC50 / TGI: SW-620, 48 h
Summary of the method: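 NCI 60-cell-line screen, two stages. Five-dose testing at […]. Cellular protein measured by sulforhodamine B colorimetry after 48 h drug exposure. A time-zero control and drug-free plates are used to derive GI50, TGI and LC50 from dose-response curves plotted as log10 concentration per cell line.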

OVCAR-5 = assay: (§4) Cytotoxicity against human OVCAR5 cells assessed as growth inhibition after 48 hrs by SRB assay; summary of the method: as §1
[3] = as §4; conditions: OVCAR-5, 48 h; summary of the method: as §1
HCT-116 = assay: Cytotoxicity against human HCT116 cells assessed as growth inhibition after 48 hrs by SRB assay; conditions: for GI50 / LC50 / TGI: HCT-116, 48 h; summary of the method: as §2
HL-60(TB) = assay: Cytotoxicity against human HL-60(TB) cells assessed as growth inhibition after 48 hrs by SRB assay; conditions: for GI50 / LC50 / TGI: HL-60, 48 h
Summary of the method: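 NCI 60-cell panel five-concentration stage (0.01, 0.1, 1, 10, 100) in HL-60(TB). Cellular protein was measured by sulforhodamine B colorimetry after 48 h of exposure. A time-zero cell control and untreated plates allowed calculation of GI50, TGI and LC50. These were read from log10 concentration dose-response curves.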

CAKI-1 = assay: Cytotoxicity against human CAKI-1 cells assessed as growth inhibition after 48 hrs by SRB assay; summary of the method: as §2

CCSc1nc2ccc3c(c2[nH]1)C(=O)c1ccccc1C3=O
growth inhibition (GI) (NCI-H226): Dose-dependent effect | GI50 (NCI-H226): 14.2 µM | LC50 (NCI-H226): > 100 µM | TGI (NCI-H226): > 100 µM | growth inhibition (GI) (OVCAR-3): Dose-dependent effect | GI50 (OVCAR-3): 10.2 µM | LC50 (50% lethal concentration) (OVCAR-3): > 100 µM | TGI (OVCAR-3): > 100 µM | GI50 (LOX IMVI): 6000 nM | LC50 (LOX IMVI): > 100 µM | TGI (LOX IMVI): > 100000 nM | growth inhibition (GI) (LOX IMVI): Dose-dependent effect | growth inhibition (GI) (SK-MEL-2): Dose-dependent effect | GI50 (SK-MEL-2): 5.1 µM | LC50 (50% lethal concentration) (SK-MEL-2): > 100 µM | TGI (SK-MEL-2): > 100 µM | growth inhibition (GI) (Hs-578T): Dose-dependent effect | GI50 [1]: 5.12 µM | TGI [1]: > 100 µM | CC50 [1]: > 100 µM | growth inhibition (GI) (HOP-92): Dose-dependent effect | GI50 (HOP-92): 90.6 µM | TGI (HOP-92): > 100 µM | CC50 (HOP-92): > 100 µM | growth at 10 µM [2]: 85.4% | GI50 (Malme-3M): 3.58 µM | TGI (Malme-3M): 94 µM | growth inhibition (GI) (Malme-3M): Dose-dependent effect | CC50 (Malme-3M): > 100 µM | growth inhibition (GI) (SW-620): Dose-dependent effect | GI50 (SW-620): > 100000 nM | LC50 (SW-620): > 100 µM | TGI (SW-620): > 100 µM | growth inhibition (GI) (OVCAR-5): Dose-dependent effect | GI50 [3]: 6.25 µM | LC50 [3]: > 100 µM | TGI [3]: > 100 µM | growth inhibition (GI) (HCT-116): Dose-dependent effect | GI50 (HCT-116): 5590 nM | LC50 (HCT-116): > 100 µM | TGI (HCT-116): > 100 µM | growth inhibition (GI) (HL-60(TB)): Dose-dependent effect | GI50 (HL-60(TB)): 5.26 µM | LC50 (HL-60(TB)): > 100 µM | TGI (HL-60(TB)): > 100 µM

O=C1c2ccccc2C(=O)c2c1ccc1nc(SCCN3CCCC3)[nH]c21
growth inhibition (GI) (NCI-H226): Dose-dependent effect | TGI (NCI-H226): 36.6 µM | growth inhibition (GI) (OVCAR-3): Dose-dependent effect | GI50 (OVCAR-3): 2.76 µM | LC50 (50% lethal concentration) (OVCAR-3): 35.6 µM | TGI (OVCAR-3): 11.1 µM | GI50 (LOX IMVI): 1430 nM | LC50 (LOX IMVI): 6.25 µM | TGI (LOX IMVI): 2990 nM | growth inhibition (GI) (LOX IMVI): Dose-dependent effect | growth inhibition (GI) (SK-MEL-2): Dose-dependent effect | GI50 (SK-MEL-2): 17.1 µM | LC50 (50% lethal concentration) (SK-MEL-2): 63.5 µM | TGI (SK-MEL-2): 32.9 µM | growth inhibition (GI) (Hs-578T): Dose-dependent effect | GI50 [1]: 6.24 µM | TGI [1]: 25.8 µM | CC50 [1]: 79.9 µM | GI50 (Malme-3M): 14 µM | TGI (Malme-3M): 28.8 µM | growth inhibition (GI) (Malme-3M): Dose-dependent effect | CC50 (Malme-3M): 59.4 µM | growth inhibition (GI) (SW-620): Dose-dependent effect | GI50 (SW-620): 1940 nM | LC50 (SW-620): 19.7 µM | TGI (SW-620): 5.09 µM | growth inhibition (GI) (OVCAR-5): Dose-dependent effect | GI50 [3]: 15.5 µM | LC50 [3]: 55.8 µM | TGI [3]: 29.4 µM | growth inhibition (GI) (HCT-116): Dose-dependent effect | GI50 (HCT-116): 1640 nM | LC50 (HCT-116): 8.15 µM | TGI (HCT-116): 3.66 µM | growth inhibition (GI) (HL-60(TB)): Dose-dependent effect | GI50 (HL-60(TB)): 1.13 µM | LC50 (HL-60(TB)): 57.6 µM | TGI (HL-60(TB)): 11.9 µM

CN(C)CCCSc1nc2ccc3c(c2[nH]1)C(=O)c1ccccc1C3=O
growth inhibition (GI) (CAKI-1): Dose-dependent effect | GI50 (CAKI-1; CAKI-1, 48 h): 822 nM | TGI (CAKI-1; CAKI-1, 48 h): 11 µM | growth inhibition (GI) (NCI-H226): Dose-dependent effect | TGI (NCI-H226): 22.1 µM | growth inhibition (GI) (OVCAR-3): Dose-dependent effect | GI50 (OVCAR-3): 3.73 µM | TGI (OVCAR-3): 18.2 µM | GI50 (LOX IMVI): 1360 nM | TGI (LOX IMVI): 3000 nM | growth inhibition (GI) (LOX IMVI): Dose-dependent effect | growth inhibition (GI) (SK-MEL-2): Dose-dependent effect | GI50 (SK-MEL-2): 13.3 µM | TGI (SK-MEL-2): 26.3 µM | growth inhibition (GI) (Hs-578T): Dose-dependent effect | GI50 [1]: 4.84 µM | TGI [1]: 22.9 µM | CC50 [1]: 65 µM | growth at 10 µM [2]: 69.3% | GI50 (Malme-3M): 13.9 µM | TGI (Malme-3M): 27 µM | growth inhibition (GI) (Malme-3M): Dose-dependent effect | CC50 (Malme-3M): 52.4 µM | growth inhibition (GI) (SW-620): Dose-dependent effect | GI50 (SW-620): 1990 nM | TGI (SW-620): 6.29 µM | growth inhibition (GI) (OVCAR-5): Dose-dependent effect | GI50 [3]: 12.7 µM | TGI [3]: 25.9 µM | growth inhibition (GI) (HCT-116): Dose-dependent effect | GI50 (HCT-116): 1850 nM | TGI (HCT-116): 8.75 µM | growth inhibition (GI) (HL-60(TB)): Dose-dependent effect | GI50 (HL-60(TB)): 2.41 µM | TGI (HL-60(TB)): 8.52 µM

CCCSc1nc2ccc3c(c2[nH]1)C(=O)c1ccccc1C3=O
growth inhibition (GI) (CAKI-1): Dose-dependent effect | GI50 (CAKI-1; CAKI-1, 48 h): 3070 nM | LC50 (CAKI-1; CAKI-1, 48 h): > 100 µM | TGI (CAKI-1; CAKI-1, 48 h): > 100 µM | growth inhibition (GI) (NCI-H226): Dose-dependent effect | GI50 (NCI-H226): 4.37 µM | LC50 (NCI-H226): > 100 µM | TGI (NCI-H226): > 100 µM | growth inhibition (GI) (OVCAR-3): Dose-dependent effect | GI50 (OVCAR-3): 3.97 µM | LC50 (50% lethal concentration) (OVCAR-3): > 100 µM | TGI (OVCAR-3): 37.6 µM | GI50 (LOX IMVI): 3690 nM | LC50 (LOX IMVI): > 100 µM | TGI (LOX IMVI): > 100000 nM | growth inhibition (GI) (LOX IMVI): Dose-dependent effect | growth inhibition (GI) (SK-MEL-2): Dose-dependent effect | GI50 (SK-MEL-2): 15.9 µM | LC50 (50% lethal concentration) (SK-MEL-2): > 100 µM | TGI (SK-MEL-2): > 100 µM | growth inhibition (GI) (Hs-578T): Dose-dependent effect | GI50 [1]: 3.45 µM | TGI [1]: 83 µM | CC50 [1]: > 100 µM | growth inhibition (GI) (HOP-92): Dose-dependent effect | GI50 (HOP-92): 15 µM | TGI (HOP-92): > 100 µM | CC50 (HOP-92): > 100 µM | growth at 10 µM [2]: 33.3% | GI50 (Malme-3M): 4.27 µM | TGI (Malme-3M): > 100 µM | growth inhibition (GI) (Malme-3M): Dose-dependent effect | CC50 (Malme-3M): > 100 µM | growth inhibition (GI) (SW-620): Dose-dependent effect | GI50 (SW-620): > 100000 nM | LC50 (SW-620): > 100 µM | TGI (SW-620): > 100 µM | growth inhibition (GI) (OVCAR-5): Dose-dependent effect | GI50 [3]: 58.1 µM | LC50 [3]: > 100 µM | TGI [3]: > 100 µM | growth inhibition (GI) (HCT-116): Dose-dependent effect | GI50 (HCT-116): 3060 nM | LC50 (HCT-116): > 100 µM | TGI (HCT-116): > 100 µM | growth inhibition (GI) (HL-60(TB)): Dose-dependent effect | GI50 (HL-60(TB)): 68.4 µM | LC50 (HL-60(TB)): > 100 µM | TGI (HL-60(TB)): > 100 µM

O=C1c2ccccc2C(=O)c2c1ccc1[nH]c(=S)[nH]c21
growth at 10 µM [2]: 104%
